This note sets out measurements from ChEMBL document CHEMBL1135653, “Novel apoptosis-inducing trans-platinum piperidine derivatives: synthesis and biological characterization” (J Med Chem, 2002).

A short description of data set [1]: Solubility was determined in DDW(double distilled water) at 37 degrees Centigrade. It counts as physicochemical. Particulars: buffer.
Data set [2] can be described thus: In vitro growth inhibition against C-26 cells incubated for 24 hr using cytotoxicity assay. It counts as functional, cell-based, Mus musculus. The method, boiled down:
(§1)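 Methylene blue staining assay. Exponentially growing cells plated, incubated 24 h, then drugs added at various concentrations (saline for controls), four wells per variant. Drug exposure 4, 24 or 72 h, then washed and grown in fresh medium to 72 h total. Cells fixed in 2.5% glutaraldehyde, stained with 1% MB in 0.1 M borate pH 8.5, dye extracted with 0.1 N HCl at 37 °C, OD read at 620 nm. IC50 given as mean ± SD from at least two experiments.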

The nature of data set [3]: In vitro growth inhibition against C-26 cells incubated for 4 hr using cytotoxicity assay. The data set is classed as functional, cell-based, Mus musculus. Put shortly:
as §1

Data set [4] is described as follows: In vitro growth inhibition against C-26 cells incubated for 72 hr using cytotoxicity assay. It counts as functional, cell-based, Mus musculus. Put shortly:
as §1

Data set [5] deals with OV-1063. Briefly: In vitro growth inhibition against OV-1063 cells incubated for 4 hr using cytotoxicity assay. It counts as functional, cell-based, Homo sapiens. Put shortly: as §1
Data set [6] deals with OV-1063. Kind of data set: In vitro growth inhibition against OV-1063 cells incubated for 72 hr using cytotoxicity assay. It counts as functional, cell-based, Homo sapiens. The method, boiled down:
as §1

Data set [7] deals with OV-1063. Kind of data set: In vitro growth inhibition against OV-1063 cells incubated for 24 hr using cytotoxicity assay. The data set is classed as functional, cell-based, Homo sapiens. Put shortly: as §1

Values joined by “and” are separate entries in the source; they are usually repeats but may differ in a detail not shown here. Equal values may be shown once.

Consider CISPLATIN, for which, in data set [1], the concentration in solution (Solubility) was 2100 µg/mL. The IC50 (in general, the midpoint of a concentration-inhibition curve) in data set [2] came out at 0.6 µM; in data set [3], 1.5 µM; in data set [4], 0.2 µM; in data set [5], 2 µM; in data set [6] it was 0.5 µM; in data set [7] it was 0.7 µM.
For TRANSPLATIN, the Solubility – broadly, how much of the substance goes into solution per volume – in data set [1] came out at 240 µg/mL. The IC50 worked out at 46 µM in data set [2]; 64 µM in data set [3]; 41 µM in data set [4]; 81 µM in data set [5]; 52 µM in data set [6]; 73 µM in data set [7].
Consider cis-[ptcl2(NH3)(4-pic)], for which the IC50 in data set [2] was 11 µM and 4.7 µM; in data set [3] it was 12 µM and 5.1 µM; in data set [4], 11 µM and 3.7 µM; in data set [5], 18 µM and 6 µM; in data set [6] it was 14 µM and 4 µM; in data set [7] it was 16 µM and 5.1 µM.
With trans-[ptcl2(4-pic)(pip)], in data set [1], the Solubility came out at 30 µg/mL. Moreover, the IC50 was determined as 2.5 µM in data set [2]; 4.5 µM in data set [3]; 1.75 µM in data set [4]; 6.5 µM in data set [5]; 4.5 µM in data set [6]; 6 µM in data set [7].
trans-[ptcl2(4-pic)(pz)] HCl had a Solubility in data set [1] of 7500 µg/mL. Also, the IC50 in data set [2] is 4.5 µM; in data set [3], 5.5 µM; in data set [4], 3.5 µM; in data set [5], 7.4 µM; in data set [6], 5.1 µM; in data set [7], 6 µM.
